The target of test [1] is T1, Endoplasmic reticulum aminopeptidase 2 (Homo sapiens, UniProt Q6P179). Briefly: Inhibition of human recombinant ERAP2 expressed in baculovirus infected cabbage looper ovary Hi5 cells using L-arginyl-7-amido-4-methyl coumarin as substrate after 5 to 10 mins by fluorescence assay. On the set-up: species or system Female gonad, BTI-TN-5B1-4.
Test [2] deals with T2, Endoplasmic reticulum aminopeptidase 1 (Homo sapiens, UniProt Q9NZ08). In words: Inhibition of human recombinant ERAP1 expressed in baculovirus infected […] using L-leucine-7-amido-4-methyl coumarin as substrate up to 100 uM after 5 to 10 mins by fluorescence assay. An outline of the steps: (§1)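 Recombinant human enzymes made in baculovirus-infected Hi5 cells, kept in 10 mM HEPES pH 7, 100 mM NaCl, 10% glycerol. ERAP1 30 nM, ERAP2 6 nM or IRAP 6 nM with 50 μM substrate (L-AMC for ERAP1 and IRAP, R-AMC for ERAP2) and varied inhibitor. Fluorescence rise followed at ex 380/em 460; IC50 from fit of activity against inhibitor concentration.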
T2 sequence (Q9NZ08 whole entry): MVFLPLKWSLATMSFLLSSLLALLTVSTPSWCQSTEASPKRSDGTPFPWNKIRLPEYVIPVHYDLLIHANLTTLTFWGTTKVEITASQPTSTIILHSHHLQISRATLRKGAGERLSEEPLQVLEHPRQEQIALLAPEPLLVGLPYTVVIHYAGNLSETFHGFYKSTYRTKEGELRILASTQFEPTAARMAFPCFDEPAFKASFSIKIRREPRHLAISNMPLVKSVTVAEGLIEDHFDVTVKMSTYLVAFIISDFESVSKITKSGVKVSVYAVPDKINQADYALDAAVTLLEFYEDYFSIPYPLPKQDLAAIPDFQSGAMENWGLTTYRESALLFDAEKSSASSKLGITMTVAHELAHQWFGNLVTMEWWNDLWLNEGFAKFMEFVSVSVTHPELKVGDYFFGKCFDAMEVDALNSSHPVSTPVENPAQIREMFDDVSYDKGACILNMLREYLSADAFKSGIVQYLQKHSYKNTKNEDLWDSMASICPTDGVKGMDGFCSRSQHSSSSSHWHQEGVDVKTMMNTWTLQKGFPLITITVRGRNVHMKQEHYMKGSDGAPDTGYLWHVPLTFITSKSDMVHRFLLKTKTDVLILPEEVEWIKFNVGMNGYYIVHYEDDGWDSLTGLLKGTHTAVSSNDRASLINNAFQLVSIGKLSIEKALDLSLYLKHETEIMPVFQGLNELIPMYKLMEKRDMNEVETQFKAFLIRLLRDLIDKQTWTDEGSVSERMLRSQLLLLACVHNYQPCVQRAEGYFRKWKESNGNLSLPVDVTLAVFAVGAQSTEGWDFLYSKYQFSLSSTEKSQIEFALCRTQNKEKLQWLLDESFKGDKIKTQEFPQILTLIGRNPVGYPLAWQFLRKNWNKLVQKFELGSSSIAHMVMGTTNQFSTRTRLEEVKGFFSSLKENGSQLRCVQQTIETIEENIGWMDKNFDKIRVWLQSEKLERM

The target in test [3] is T2, Endoplasmic reticulum aminopeptidase 1. In words: Inhibition of human recombinant ERAP1 expressed in baculovirus infected Sf9 cells using L-leucine-7-amido-4-methyl coumarin as substrate after 5 to 10 mins by fluorescence assay.
Test [4] addresses T1, Endoplasmic reticulum aminopeptidase 2. Briefly: Inhibition of human recombinant ERAP2 expressed in baculovirus infected cabbage looper ovary Hi5 cells using L-arginyl-7-amido-4-methyl coumarin as substrate up to 100 uM after 5 to 10 mins by fluorescence assay. To be noted: BTI-TN-5B1-4. The method, boiled down:
as §1

For test [5], the target named is Leucyl-cystinyl aminopeptidase (Homo sapiens, UniProt Q9UIQ6). Briefly: Inhibition of human recombinant IRAP expressed in baculovirus infected cabbage looper ovary Hi5 cells using L-leucine-7-amido-4-methyl coumarin as substrate up to 100 uM after 5 to 10 mins by fluorescence assay. To be noted: BTI-TN-5B1-4. An outline of the steps:
as §1

The values below come from ChEMBL document CHEMBL3414429, “3,4-diaminobenzoic acid derivatives as inhibitors of the oxytocinase subfamily of M1 aminopeptidases with immune-regulating properties” (J Med Chem, 2015).

Structures are written as SMILES. The source made the active and inactive calls. The rule behind the calls is not given here. Where only a bound is given, the exact number is not on record here.

Leucyl-cystinyl aminopeptidase, sequence (Q9UIQ6 whole entry): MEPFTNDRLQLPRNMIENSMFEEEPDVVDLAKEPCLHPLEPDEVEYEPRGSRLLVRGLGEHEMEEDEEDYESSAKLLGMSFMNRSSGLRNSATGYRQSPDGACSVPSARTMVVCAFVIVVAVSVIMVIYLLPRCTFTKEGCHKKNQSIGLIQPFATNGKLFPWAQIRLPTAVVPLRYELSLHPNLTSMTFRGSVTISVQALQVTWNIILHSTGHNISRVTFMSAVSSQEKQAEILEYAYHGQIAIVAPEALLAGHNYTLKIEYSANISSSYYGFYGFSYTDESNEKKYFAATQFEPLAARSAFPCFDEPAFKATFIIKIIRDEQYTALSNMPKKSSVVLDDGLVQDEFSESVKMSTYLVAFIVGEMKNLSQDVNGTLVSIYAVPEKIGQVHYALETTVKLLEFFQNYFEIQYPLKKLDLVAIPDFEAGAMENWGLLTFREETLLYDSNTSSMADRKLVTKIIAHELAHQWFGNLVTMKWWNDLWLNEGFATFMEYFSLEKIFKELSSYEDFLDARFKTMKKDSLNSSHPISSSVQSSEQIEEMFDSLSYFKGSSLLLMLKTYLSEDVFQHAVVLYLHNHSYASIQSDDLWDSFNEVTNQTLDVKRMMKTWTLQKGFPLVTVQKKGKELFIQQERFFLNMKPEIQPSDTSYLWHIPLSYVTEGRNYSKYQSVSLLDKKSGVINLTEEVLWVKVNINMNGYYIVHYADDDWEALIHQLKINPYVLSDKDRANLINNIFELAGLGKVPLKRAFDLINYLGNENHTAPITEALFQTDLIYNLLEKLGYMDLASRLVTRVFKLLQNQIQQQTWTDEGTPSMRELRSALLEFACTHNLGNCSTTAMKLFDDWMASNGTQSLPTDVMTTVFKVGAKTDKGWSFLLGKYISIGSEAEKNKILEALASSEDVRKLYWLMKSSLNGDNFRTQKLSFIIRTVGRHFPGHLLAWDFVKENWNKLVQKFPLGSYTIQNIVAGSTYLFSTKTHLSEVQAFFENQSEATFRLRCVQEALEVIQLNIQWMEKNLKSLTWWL
T1 sequence (Q6P179 whole entry): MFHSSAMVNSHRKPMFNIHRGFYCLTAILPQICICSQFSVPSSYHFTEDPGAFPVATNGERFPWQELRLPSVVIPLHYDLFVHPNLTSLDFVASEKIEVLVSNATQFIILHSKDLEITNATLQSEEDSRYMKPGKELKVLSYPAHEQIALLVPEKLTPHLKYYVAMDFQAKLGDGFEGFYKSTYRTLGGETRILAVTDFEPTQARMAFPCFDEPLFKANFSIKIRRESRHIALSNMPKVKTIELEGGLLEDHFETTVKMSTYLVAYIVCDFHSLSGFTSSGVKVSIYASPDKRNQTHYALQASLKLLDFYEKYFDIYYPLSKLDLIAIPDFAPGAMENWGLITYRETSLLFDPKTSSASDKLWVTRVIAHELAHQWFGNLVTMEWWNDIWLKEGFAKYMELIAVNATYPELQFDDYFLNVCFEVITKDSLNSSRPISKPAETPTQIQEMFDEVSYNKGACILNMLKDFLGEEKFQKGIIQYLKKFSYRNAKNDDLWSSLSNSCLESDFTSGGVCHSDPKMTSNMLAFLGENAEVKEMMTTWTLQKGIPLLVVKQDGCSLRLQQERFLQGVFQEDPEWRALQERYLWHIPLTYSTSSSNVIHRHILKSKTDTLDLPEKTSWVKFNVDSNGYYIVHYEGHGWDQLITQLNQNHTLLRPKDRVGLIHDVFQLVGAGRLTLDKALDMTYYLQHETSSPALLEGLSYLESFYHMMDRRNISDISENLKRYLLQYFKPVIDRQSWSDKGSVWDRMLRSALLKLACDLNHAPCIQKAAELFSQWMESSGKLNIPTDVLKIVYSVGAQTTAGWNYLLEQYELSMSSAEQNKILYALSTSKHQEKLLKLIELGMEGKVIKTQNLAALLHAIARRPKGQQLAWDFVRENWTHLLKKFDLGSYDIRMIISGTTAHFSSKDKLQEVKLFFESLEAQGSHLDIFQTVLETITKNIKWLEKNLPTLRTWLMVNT

For the compound `Nc1ccc(C(=O)N[C@@H](Cc2c[nH]c3ccccc23)C(=O)O)cc1NC(=O)[C@@H](N)Cc1ccc(O)cc1`, the IC50 in test [1] came out at 40 µM.

With `CC(C)[C@H](NC(=O)c1ccc(N)c(NC(=O)[C@@H](N)Cc2ccc(O)cc2)c1)C(=O)OCc1ccccc1`, the inhibition result in test [2] was “inactive”.

Take `COC(=O)[C@@H](NC(=O)c1ccc(N)c(NC(=O)[C@@H](N)Cc2ccc(O)cc2)c1)[C@@H](C)O`: in test [3], the IC50 was over 100 µM.

As for `CCCC[C@H](N)C(=O)Nc1ccc(C(=O)OC)cc1N`, in test [2], the inhibition entry was “inactive”.

As for `COC(=O)[C@H](CCCN)NC(=O)c1ccc(N)c(NC(=O)[C@@H](N)CCc2ccccc2)c1`, the inhibition entry in test [4], in test [5] and in test [2] was “inactive” in each case.

With `COC(=O)c1ccc(N)c(NC(=O)[C@@H](N)CCCNC(=N)N)c1`, the inhibition result in test [2] is “inactive”.

`COC(=O)c1ccc(NC(=O)[C@@H](N)Cc2ccc(OCc3ccccc3)cc2)c(N)c1`: the inhibition result in test [4] and in test [2] was “inactive” in each case.

Turning to `CCCC[C@H](N)C(=O)Nc1cc(C(=O)OC)ccc1N`, the IC50 in test [3] was over 100 µM.

As for `COC(=O)[C@H](Cc1ccc(O)cc1)NC(=O)c1ccc(N)c(N)c1`, the inhibition entry in test [4] and in test [2] was “inactive” in each case.

As to `Nc1ccc(C(=O)N[C@@H](Cc2c[nH]c3ccccc23)C(=O)OCc2ccccc2)cc1NC(=O)[C@@H](N)CCc1ccc(OCc2ccccc2)cc1`, the IC50 in test [3] and in test [1] was over 100 µM in each case.

On to `Nc1ccc(C(=O)O)cc1NC(=O)[C@@H](N)Cc1ccc(O)cc1`, for which, in test [3], the IC50 is over 100 µM.

Turning to `CC(C)[C@H](NC(=O)c1ccc(NC(=O)[C@@H](N)CCc2ccccc2)c(N)c1)C(=O)OCc1ccccc1`, in test [2], the inhibition entry is “inactive”. The IC50 in test [1] was over 100 µM.

As for `COC(=O)[C@H](CCCCN)NC(=O)c1ccc(N)c(NC(=O)[C@@H](N)CCCNC(=N)N)c1`, the inhibition entry in test [5] was “inactive”.

Turning to `COC(=O)c1ccc(NC(=O)[C@@H](N)Cc2ccc(O)cc2)c(N)c1`, in test [2], the inhibition entry was “inactive”.

Consider `COC(=O)[C@H](CCCCN)NC(=O)c1ccc(N)c(NC(=O)[C@@H](N)CC(C)C)c1`, for which the inhibition entry in test [5] and in test [2] was “inactive” each time.

Consider `COC(=O)[C@H](CCCCN)NC(=O)c1ccc(NC(=O)[C@@H](N)CCCNC(=N)N)c(N)c1`, for which the inhibition entry in test [2] is “inactive”.

Take `NCCCC[C@H](NC(=O)c1ccc(N)c(NC(=O)[C@@H](N)Cc2ccccc2)c1)C(=O)O`: in test [2], the inhibition entry was “inactive”.

Take `CC(C)[C@H](NC(=O)c1ccc(N)c(NC(=O)[C@@H](N)Cc2ccc(O)cc2)c1)C(=O)O`: in test [2], the inhibition entry is “inactive”. In addition, in test [1], the IC50 is over 100 µM.

On to `CCCC[C@H](N)C(=O)Nc1ccc(C(=O)N[C@H](C(=O)OCc2ccccc2)C(C)C)cc1N`, for which the IC50 in test [3] was over 100 µM.

Take `Nc1ccc(C(=O)O)cc1NC(=O)[C@@H](N)Cc1ccc(OCc2ccccc2)cc1`: the inhibition result in test [4] and in test [2] was “inactive” in each case.

On to `COC(=O)[C@H](Cc1ccc(O)cc1)NC(=O)c1ccc(N)c(NC(=O)[C@@H](N)Cc2ccc(O)cc2)c1`, for which the IC50 in test [3] amounted to 110 µM.

`COC(=O)[C@H](CCCCN)NC(=O)c1ccc(N)c(NC(=O)[C@@H](N)COCc2ccccc2)c1`: the inhibition entry in test [4], in test [5] and in test [2] was “inactive” each time.

As to `Nc1ccc(C(=O)N[C@@H](Cc2c[nH]c3ccccc23)C(=O)O)cc1N`, the IC50 in test [3] was over 100 µM.

For the compound `Nc1ccc(C(=O)N[C@@H](Cc2c[nH]c3ccccc23)C(=O)O)cc1NC(=O)[C@@H](N)CCc1ccc(O)cc1`, the IC50 in test [1] was over 100 µM.

Regarding `COC(=O)[C@H](CCCCN)NC(=O)c1ccc(N)c(N)c1`, the inhibition entry in test [4] was “inactive”. Also, the IC50 in test [3] is over 100 µM.

As to `COC(=O)c1ccc(N)c(NC(=O)[C@@H](N)CC(C)C)c1`, the inhibition result in test [4], in test [5] and in test [2] was “inactive” each time.

With `COC(=O)c1ccc(N)c(NC(=O)[C@@H](N)Cc2ccc(O)cc2)c1`, the inhibition result in test [2] is “inactive”. In test [1], the IC50 was over 100 µM.

Take `CC(C)C[C@H](N)C(=O)Nc1cc(C(=O)O)ccc1N`: the inhibition entry in test [4], in test [5] and in test [2] was “inactive” each time.

Turning to `NCCCC[C@H](NC(=O)c1ccc(N)c(NC(=O)[C@@H](N)Cc2ccc(O)cc2)c1)C(=O)O`, the inhibition entry in test [2] was “inactive”.

Consider `Nc1cc(C(=O)N[C@@H](Cc2c[nH]c3ccccc23)C(=O)OCc2ccccc2)ccc1NC(=O)[C@@H](N)CCc1ccc(OCc2ccccc2)cc1`, for which the inhibition entry in test [2] is “inactive”.

For `COC(=O)[C@H](CCCCN)NC(=O)c1ccc(N)c(NC(=O)[C@@H](N)CCc2ccc(O)cc2)c1`, in test [3], the IC50 is over 100 µM.

In the case of `COC(=O)[C@H](CCCNC(=N)N)NC(=O)c1ccc(N)c(N)c1`, in test [4], the inhibition entry is “inactive”.

As to `COC(=O)c1ccc(NC(=O)[C@@H](N)CCc2ccccc2)c(N)c1`, the IC50 in test [3] is over 100 µM.

With `COC(=O)[C@H](Cc1ccc(O)cc1)NC(=O)c1ccc(NC(=O)[C@@H](N)Cc2ccc(OCc3ccccc3)cc2)c(N)c1`, in test [2], the inhibition entry was “inactive”.

With `Nc1ccc(C(=O)N[C@@H](Cc2c[nH]c3ccccc23)C(=O)OCc2ccccc2)cc1N`, the inhibition result in test [2] is “inactive”. Also, the IC50 in test [1] is over 100 µM.

As to `COC(=O)[C@H](CCCCN)NC(=O)c1ccc(NC(=O)[C@@H](N)Cc2ccc(O)cc2)c(N)c1`, the IC50 in test [3] and in test [1] was over 100 µM in each case.

Turning to `COC(=O)c1ccc(NC(=O)[C@@H](N)CCCNC(=N)N)c(N)c1`, in test [2], the inhibition entry was “inactive”.

For the compound `COC(=O)c1ccc(N)c(NC(=O)[C@@H](N)CCc2ccc(OCc3ccccc3)cc2)c1`, the inhibition result in test [4] and in test [2] was “inactive” in each case.

Turning to `CCCC[C@H](N)C(=O)Nc1cc(C(=O)N[C@@H](Cc2ccc(O)cc2)C(=O)OC)ccc1N`, the IC50 in test [3] was over 100 µM.

Consider `COC(=O)[C@H](CCCCN)NC(=O)c1ccc(N)c(NC(=O)[C@@H](N)CCc2ccc(OCc3ccccc3)cc2)c1`, for which, in test [3], the IC50 is over 100 µM.

Turning to `COC(=O)c1ccc(N)c(NC(=O)[C@@H](N)Cc2ccc(OCc3ccccc3)cc2)c1`, the inhibition result in test [4] and in test [2] was “inactive” in each case.

Take `COC(=O)c1ccc(N)c(NC(=O)[C@@H](N)CCc2ccc(O)cc2)c1`: in test [4], the inhibition entry is “inactive”. In addition, in test [3], the IC50 is over 100 µM.

For `N=C(N)NCCC[C@H](N)C(=O)Nc1cc(C(=O)O)ccc1N`, in test [2], the inhibition entry was “inactive”. Besides, the IC50 in test [1] was over 100 µM.

As to `CC(C)[C@H](NC(=O)c1ccc(NC(=O)[C@@H](N)CCc2ccccc2)c(N)c1)C(=O)O`, in test [2], the inhibition result was “inactive”. The IC50 in test [1] was over 100 µM.

With `COC(=O)c1ccc(NC(=O)[C@@H](N)CC(C)C)c(N)c1`, the inhibition entry in test [5] and in test [2] was “inactive” throughout. In addition, the IC50 in test [1] was over 100 µM.

In the case of `CC(C)[C@H](NC(=O)c1ccc(N)c(NC(=O)[C@@H](N)CCCNC(=N)N)c1)C(=O)O`, the inhibition result in test [2] was “inactive”.

For `COC(=O)[C@H](CCCCN)NC(=O)c1ccc(NC(=O)[C@@H](N)CCc2ccccc2)c(N)c1`, the inhibition entry in test [4] and in test [2] was “inactive” each time.

Consider `CCCC[C@H](N)C(=O)Nc1ccc(C(=O)N[C@@H](CCCCN)C(=O)OC)cc1N`, for which, in test [2], the inhibition result was “inactive”.

Broadly, the IC50 is the concentration that gives 50% inhibition.
